Measurements as given in ChEMBL document CHEMBL1909523, “2,6-Bis-arylmethyloxy-5-hydroxychromones with antiviral activity against both hepatitis C virus (HCV) and SARS-associated coronavirus (SCV)” (Eur J Med Chem, 2011).
Active and inactive are the calls of the source. The rule behind the calls is not given here.

Legend:
[1] = Inhibition of NTPase activity of SCV NTPase/helicase after 5 mins by FRET assay; design: species or system Severe acute respiratory syndrome-related coronavirus
HS27 = test: Cytotoxicity against human HS27 cells after 24 hrs by MTT assay; type: cell-based; conditions: hs27, 24 h
In short: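 Normal human fibroblast HS27 cells, 5 × 10^3/well in DMEM, grown 1 day (37 °C, 5% CO2), then given compounds at 0.1, 0.5, 1, 5, 10 and 50 µM (from DMSO) for 24 h; MTT viability read-out; triplicates, repeated three times. Value is the concentration reducing proliferation by 50%.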

[2] = Inhibition of helicase activity of SCV NTPase/helicase assessed as inhibition of ds-DNA unwinding after 5 mins by FRET assay; design: species or system Severe acute respiratory syndrome-related coronavirus
In short: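 FRET unwinding: helicase solution (150 nM, 20 mM HEPES pH 7.4) preincubated 5 min at rt with compound. Started with 5× mix (5 mM MgCl2, 45 mM ATP, 25 mM DTT, 100 nM substrate): 25-bp TAMRA/fluorescein dsDNA with 20-dT 5′ overhang. Run 2 min at 37 °C, stopped with EDTA plus unlabelled trap oligomer; ex 485/em 535 nm. Value is 50% inhibition concentration.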

Hepatitis C virus [3] = test: Antiviral activity against HCV genotype 1 infected in human Huh7 cells assessed as reduction of viral replication after 4 days by luciferase reporter gene assay; type: functional, organism-based, Hepacivirus hominis; conditions: genotype 1, Huh-7, 96 h
In short: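 Subgenomic genotype 1 replicon (luc-ubi-neo) Huh-5-2 cells, 5 × 10^3/well, in DMEM with 500 µg/mL G418 for 24 h at 37 °C, 5% CO2; medium refreshed with G418, compounds added from DMSO stock; 4 days at 37 °C; luciferase read-out. Value is the concentration inhibiting HCV RNA replication by 50%.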

Hepatitis C virus [4] = test: Inhibition of HCV genotype 1b NS5B cdelta21 RNA polymerase using [alpha32p]GTP after 30 mins by microbeta scintillation counting; conditions: Hepatitis C virus subtype 1b

## O=c1c(OCc2cccc([N+](=O)[O-])c2)c(-c2ccccc2)oc2cc(O)cc(O)c12
[1]
  IC50: > 50 µM
HS27
  Activity: > 50 µM
[2]
  IC50: > 50 µM

## O=c1cc(OCc2cccc(I)c2)oc2ccc(OCc3cccc(Cl)c3)c(O)c12
Hepatitis C virus [3]
  EC50: 4 µM
Hepatitis C virus [4]
  inhibition: inactive
[1]
  IC50: 4 µM
HS27
  Activity: > 50 µM
[2]
  IC50: 11 µM

## N#Cc1cccc(COc2cc(O)c3c(=O)c(O)c(-c4ccccc4)oc3c2)c1
[1]
  IC50: > 50 µM
HS27
  Activity: > 50 µM
[2]
  IC50: > 50 µM

## O=c1cc(OCc2ccc(Cl)cc2)oc2ccc(OCc3cccc(Cl)c3)c(O)c12
Hepatitis C virus [3]
  EC50: 24 µM
Hepatitis C virus [4]
  inhibition: inactive
[1]
  IC50: 28 µM
HS27
  Activity: > 50 µM
[2]
  IC50: 53 µM

## O=c1cc(OCc2cccc(Cl)c2)oc2ccc(OCc3cccc(Cl)c3)c(O)c12
Hepatitis C virus [3]
  EC50: 17 µM
Hepatitis C virus [4]
  inhibition: inactive
[1]
  IC50: 10 µM
HS27
  Activity: > 50 µM
[2]
  IC50: 40 µM

## O=c1cc(OCc2ccc(I)cc2)oc2ccc(OCc3cccc(Cl)c3)c(O)c12
Hepatitis C virus [3]
  EC50: 3 µM
Hepatitis C virus [4]
  inhibition: inactive
[1]
  IC50: 23 µM
HS27
  Activity: > 50 µM
[2]
  IC50: 31 µM

## O=C(O)/C(O)=C/C(=O)c1cccc(NCc2ccc(Cl)cc2)c1
Hepatitis C virus [3]
  EC50: 0.8 µM
[1]
  IC50: > 50 µM
HS27
  Activity: > 50 µM

## O=c1cc(OCc2ccccc2)oc2ccc(OCc3cccc(Cl)c3)c(O)c12
Hepatitis C virus [3]
  EC50: > 50 µM
Hepatitis C virus [4]
  inhibition: inactive
[1]
  IC50: > 50 µM
HS27
  Activity: > 50 µM
[2]
  IC50: > 50 µM

## N#Cc1cccc(COc2cc(=O)c3c(O)c(OCc4cccc(Cl)c4)ccc3o2)c1
Hepatitis C virus [3]
  EC50: 17 µM
Hepatitis C virus [4]
  inhibition: inactive
[1]
  IC50: 37 µM
HS27
  Activity: > 50 µM
[2]
  IC50: > 50 µM

## O=c1cc(OCc2cc(Cl)cc(Cl)c2)oc2ccc(OCc3cccc(Cl)c3)c(O)c12
Hepatitis C virus [3]
  EC50: 1 µM
Hepatitis C virus [4]
  inhibition: inactive
[1]
  IC50: > 50 µM
HS27
  Activity: > 50 µM
[2]
  IC50: > 50 µM
